# From PubChem BioAssay
# Calls of active or inactive are those of the source.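 How the source made its calls, unless noted: active means viability at or below 30% in both replicate assays; inconclusive means viability at or below 30% in just one of the two assays; inactive means the rest.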
# How the values were obtained:
# [1] = reducers of endogenous Her2 protein level, primary screen, SKBR3 breast tumor cells, AlphaScreen, ATP viability (AID 461;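 active means Her2 level under about 52% in both replicate screens, with viability over 70% of control, limit read from the data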;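 on Her2 level: lower value means less Her2 protein in the cells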;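 on viability: percent of carrier control wells set as 100% viability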); conditions: 18-24 h, measured here: SKBR3 viability, ATP luminescence, at 10 µM
# [2] = target: Receptor tyrosine-protein kinase erbB-2 (Homo sapiens) (UniProt P04626); experiment: as above; conditions: 18-24 h, at 10 µM, stronger effect = lower value
# [3] = SK-BR-3 cell growth inhibitors, pilot screen, 24 h, human (AID 572;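 active means viability at or below 10% of carrier control in both of two separate runs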;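 further: compound exposure lasted between 18 and 24 h rather than exactly 24 h; 100% = carrier-treated control wells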); conditions: SK-BR-3 viability, CellTiter-Glo luminescence, at 10 µM, stronger effect = lower value
# [4] = HUVEC growth inhibition – cell-based, human, primary screen (AID 575); conditions: HUVEC proliferation, CellTiter-Glo luminescence, 72 h; at 10 µM; stronger effect = lower value;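 further: 100% = median of untreated cell wells with 0.1% DMSO on each plate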
# Summary of the method: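 system = HUVEC primary cells | amount = 1250 cells/well | buffer or medium = supplemented EBM, 2% fetal bovine serum | dosing = single-point 10 µM, DMSO 0.1% final | times = 72 h compound incubation | detection = CTG luminescence | read-out = % viability relative to median vehicle-well signal on each plate | control set = vehicle and MePR control wells | format = collagen-coated 384-well format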
# [5] = growth inhibitors of H69AR lung tumor, primary screen, human, duplicate replicates (AID 580;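 active means viability at or under a set limit in both replicates, limit being median viability minus 3 SD, cut at about 48% in these data, passing the limit was not always enough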;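 further: 100% = mean luminescence of untreated wells and 0% = no signal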); conditions: H69AR lung tumor cells viability, ATP luminescence, 72 h; at 10 µM; stronger effect = lower value
# [6] = reversal of MRP1-mediated doxorubicin resistance, pilot screen, H69AR cells, doxorubicin co-treatment (AID 601;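 active means viability loss from added drug above about 55%, and viability with drug at most 40%, in both replicates, limit read from the data, passing the limit was not always enough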); conditions: CellTiter-Glo, 72 h, at 10 µM; for differential viability (reversal): stronger effect = higher value
# [7] = 384-well plate pilot, post-Golgi transport modulator project, inhibition of yeast transport mutant growth (AID 636; in the data active means inhibition above about 31%); conditions: absorbance 615 nm, about 18 h, stronger effect = higher value
# [8] = growth suppression of yeast trafficking mutant, preliminary HTS, modulators of trafficking downstream of Golgi apparatus project, 1536-format plate, OD 615 nm (AID 637; in the data active means inhibition above about 30%); conditions: yeast transport mutant growth, absorbance 615 nm, 18 h; stronger effect = higher value
# [9] = H69AR cells + 2 uM doxorubicin, measured here: viability with 2 uM doxorubicin, stronger effect = lower value
# [10] = H69AR cells, compound alone cytotoxicity
# Sequence of Receptor tyrosine-protein kinase erbB-2 (Homo sapiens) (P04626 whole entry, looked up): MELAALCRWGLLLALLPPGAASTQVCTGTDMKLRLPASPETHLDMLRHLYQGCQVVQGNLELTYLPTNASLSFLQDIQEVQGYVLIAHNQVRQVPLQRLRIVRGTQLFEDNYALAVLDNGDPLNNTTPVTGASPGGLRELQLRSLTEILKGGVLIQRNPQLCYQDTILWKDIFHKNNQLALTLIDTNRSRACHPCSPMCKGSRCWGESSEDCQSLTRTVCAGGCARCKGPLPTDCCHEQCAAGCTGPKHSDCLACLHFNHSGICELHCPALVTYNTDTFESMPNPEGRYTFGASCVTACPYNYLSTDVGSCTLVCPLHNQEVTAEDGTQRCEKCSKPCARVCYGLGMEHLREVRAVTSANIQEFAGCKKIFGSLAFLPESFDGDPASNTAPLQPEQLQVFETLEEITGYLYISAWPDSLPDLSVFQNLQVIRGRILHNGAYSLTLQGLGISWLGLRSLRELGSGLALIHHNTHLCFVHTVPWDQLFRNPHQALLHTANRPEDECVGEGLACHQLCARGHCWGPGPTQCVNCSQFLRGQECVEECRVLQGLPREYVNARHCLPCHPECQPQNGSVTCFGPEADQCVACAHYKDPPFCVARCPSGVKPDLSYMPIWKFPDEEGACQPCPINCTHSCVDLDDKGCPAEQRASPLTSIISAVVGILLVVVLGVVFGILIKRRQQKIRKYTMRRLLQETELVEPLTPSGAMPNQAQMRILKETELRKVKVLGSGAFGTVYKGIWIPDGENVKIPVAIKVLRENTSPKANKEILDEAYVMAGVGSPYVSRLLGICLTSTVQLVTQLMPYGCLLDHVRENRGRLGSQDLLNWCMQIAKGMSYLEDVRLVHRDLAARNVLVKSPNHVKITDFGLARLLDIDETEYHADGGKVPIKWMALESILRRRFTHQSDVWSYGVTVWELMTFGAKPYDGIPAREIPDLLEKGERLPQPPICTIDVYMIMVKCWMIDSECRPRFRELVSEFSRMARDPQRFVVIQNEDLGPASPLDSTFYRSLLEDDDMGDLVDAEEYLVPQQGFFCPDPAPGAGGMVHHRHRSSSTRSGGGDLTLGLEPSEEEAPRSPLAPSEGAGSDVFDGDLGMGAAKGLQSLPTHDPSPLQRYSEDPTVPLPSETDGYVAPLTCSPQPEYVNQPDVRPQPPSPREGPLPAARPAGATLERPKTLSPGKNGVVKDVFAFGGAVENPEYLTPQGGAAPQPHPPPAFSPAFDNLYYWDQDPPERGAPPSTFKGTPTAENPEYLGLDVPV
SMILES,viability [1] [%],Her2 level [2],viability [3],viability [4],viability [5],differential viability (reversal) ([6]; H69AR cells + 2 uM doxorubicin),"viability [6, 9] [%]","viability [6, 10] [%]",inhibition [7],inhibition [8]
O=C(C1CCCN(S(=O)(=O)c2cccs2)C1)N1CCc2ccccc2C1 (stereo not given),83,75.5% (inactive),83% (inactive),83.4% (inactive),85.3% (inactive),-6.37% (inactive),91.7,85.3,-4% (inactive),3.28% (inactive)
Cc1c(C(=O)N2CCOCC2)oc2ccc(S(=O)(=O)N3CCCC3)cc12,95,109% (inactive),95% (inactive),94.3% (inactive),87.8% (inactive),-6.14% (inactive),94,87.8,-6.35% (inactive),-4.59% (inactive)
CCOc1ccc(NC(=O)CSc2nnc(Cc3cccn3C)n2-c2ccc(OC)cc2)cc1,82,81% (inactive),82% (inactive),79.5% (inactive),90.6% (inactive),-5.27% (inactive),95.9,90.6,-1.49% (inactive),-8.03% (inactive)
CCOc1ccc(NC(=O)c2ccccc2O)cc1,87.5,87.5% (inactive),87.5% (inactive),90.4% (inactive),101% (inactive),10.1% (inactive),90.5,101,-1.22% (inactive),-2.7% (inactive)
N#Cc1cnc(SCC(=O)Nc2ccccc2C(F)(F)F)nc1N,88.5,81.5% (inactive),88.5% (inactive),99.7% (inactive),90.2% (inactive),1.73% (inactive),88.5,90.2,-4.4% (inactive),5.9% (inactive)
O=c1[nH]c2ccccc2nc1NCCN1CCOCC1,97.5,87.5% (inactive),97.5% (inactive),114% (inactive),97.1% (inactive),7.97% (inactive),89.1,97.1,-0.79% (inactive),3.93% (inactive)
O=C(C1CC1)N(Cc1ccco1)c1nc(-c2ccccc2)cs1,96.5,108% (inactive),96.5% (inactive),81.4% (inactive),86.4% (inactive),1.75% (inactive),84.7,86.4,-5.6% (inactive),-8.36% (inactive)
CC(C)c1nnc(NC(=O)c2cnccn2)s1,87.5,88.5% (inactive),87.5% (inactive),104% (inactive),92.2% (inactive),-0.1% (inactive),92.3,92.2,-3.65% (inactive),-2.46% (inactive)
CCn1cc(S(=O)(=O)CC(=O)Nc2ccc(OC)cc2)c2ccccc21,104,88% (inactive),104% (inactive),105% (inactive),91.8% (inactive),21.4% (inactive),70.4,91.8,-1.6% (inactive),0% (inactive)
COc1ccc(C)cc1NS(=O)(=O)c1ccc(NS(=O)(=O)c2ccc(NC(C)=O)cc2)cc1,128,104% (inactive),128% (inactive),94.9% (inactive),93.5% (inactive),4.67% (inactive),88.9,93.5,-6.67% (inactive),1.29% (inactive)
COCCn1nnnc1C(C(C)C)N1CCN(C(=O)c2ccco2)CC1 (stereo not given),92.5,112% (inactive),92.5% (inactive),99.2% (inactive),96.7% (inactive),-1.47% (inactive),98.2,96.7,3.77% (inactive),15.6% (inactive)
COC(=O)c1cc(NC(=O)C2COc3ccccc3O2)cc(C(=O)OC)c1 (stereo not given),106,86% (inactive),106% (inactive),91.1% (inactive),84.2% (inactive),10.2% (inactive),74,84.2,-5.6% (inactive),0.32% (inactive)
O=C(NCCc1ccccn1)c1ccc(COc2ccccc2)o1,80,100% (inactive),80% (inactive),103% (inactive),102% (inactive),6.97% (inactive),95.3,102,-2.99% (inactive),0.33% (inactive)
Cn1nnnc1SCC(=O)N1CCN(c2cccc(Cl)c2)CC1,108,89% (inactive),108% (inactive),97.2% (inactive),85.6% (inactive),8.05% (inactive),77.5,85.6,-1.43% (inactive),-1.11% (inactive)
Cc1ccc(S(=O)(=O)C2(C(=O)Nc3nccs3)CC2)cc1,95,95% (inactive),95% (inactive),93.7% (inactive),101% (inactive),5.59% (inactive),95,101,-2.44% (inactive),-2.33% (inactive)
O=C(COC(=O)CCc1c[nH]c2ccccc12)NC1CCS(=O)(=O)C1 (stereo not given),87.5,96% (inactive),87.5% (inactive),90.8% (inactive),90.1% (inactive),1.06% (inactive),89.1,90.1,1.04% (inactive),-4.76% (inactive)
O=C(NC1CCCC1)c1c[nH]c2ccc(F)cc2c1=O,97.5,90.5% (inactive),97.5% (inactive),92.6% (inactive),92% (inactive),9.81% (inactive),82.1,92,-5.41% (inactive),-3.67% (inactive)
CCOc1cc(S(=O)(=O)N2CCC(Cc3ccccc3)CC2)c(OCC)cc1-n1cnnn1,77.5,102% (inactive),77.5% (inactive),90.7% (inactive),99.7% (inactive),32.5% (inactive),67.2,99.7,5.95% (inactive),-1.59% (inactive)
Cc1ccc(N2C(=O)c3ccccc3C2O)nc1 (stereo not given),122,93% (inactive),122% (inactive),59.8% (inactive),53.6% (inactive),0.305% (inactive),53.3,53.6,-0.13% (inactive),-1.83% (inactive)
O=c1c2nnn(Cc3ccc(Cl)cc3)c2ncn1Cc1ccc(F)cc1,124,89.5% (inactive),124% (inactive),65.6% (inactive),94.6% (inactive),7.53% (inactive),87.1,94.6,-9.86% (inactive),1.75% (inactive)
CC1(C)CC(=O)c2cc(OCC(=O)NCCCN3CCN(c4ccccc4F)CC3)ccc2O1,81,85.5% (inactive),81% (inactive),59.3% (inactive),80% (inactive),-5.98% (inactive),86,80,-4.61% (inactive),-3.45% (inactive)
Cc1c(Br)c(C(F)(F)F)nn1CC(=O)NCCN1CCOCC1,122,100% (inactive),122% (inactive),108% (inactive),96.6% (inactive),10.3% (inactive),86.3,96.6,-6.27% (inactive),2.1% (inactive)
COc1ccc(-c2nnc3sc(-c4c(OC)cccc4OC)nn23)cc1,105,93.5% (inactive),105% (inactive),62.6% (inactive),75.9% (inactive),-7.34% (inactive),83.2,75.9,-5.13% (inactive),-7.58% (inactive)
CCCCn1cnc2c(cnn2-c2ccc(Cl)cc2)c1=O,94.5,87% (inactive),94.5% (inactive),99.4% (inactive),86.1% (inactive),-1.77% (inactive),87.9,86.1,-3.55% (inactive),2.91% (inactive)
COc1cccc(OCc2nc3ccccc3[nH]2)c1,86.5,110% (inactive),86.5% (inactive),101% (inactive),95.8% (inactive),7.5% (inactive),88.3,95.8,-0.51% (inactive),-5% (inactive)
O=C(COc1ccccc1F)NC1CC1,94.5,88.5% (inactive),94.5% (inactive),88.7% (inactive),107% (inactive),11.7% (inactive),95,107,-6.58% (inactive),-2.5% (inactive)
O=C(OCn1nnc2ccccc2c1=O)C1CCN(S(=O)(=O)c2cccs2)CC1,97,133% (inactive),97% (inactive),97.7% (inactive),105% (inactive),1.22% (inactive),104,105,1.54% (inactive),-4.67% (inactive)
Cc1ccc(NC2=NC3(CCCCC3)N=C(N)N2)c(C)c1,114,96% (inactive),114% (inactive),87.9% (inactive),102% (inactive),18.6% (inactive),83.9,102,2.16% (inactive),-5.87% (inactive)
